Experiments:
Format in all cases: ADME, organism-based
[1] = Drug level in brain of C57Bl6 mouse at 10 mg/kg, ip after 2 hrs; design: dose 10 mg/kg, route intraperitoneal; conditions: read-out: Drug uptake
Summary of the method: (§1)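 C57Bl6 mice (n = 3) dosed 10 mg/kg intraperitoneally; blood and brain collected 2 h later. Plasma and brain mixed with acetonitrile (1:5 v:v or w:v); brain broken up by probe sonication. Drug measured by LC-MS/MS against standards in plasma or in blank brain matrix.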

[2] = AUC in Sprague-Dawley rat at 2 mg/kg, po; design: dose 2 mg/kg, route oral; conditions: plasma
Summary of the method: (§2)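 Sprague-Dawley rats (n = 3) given 1 mg/kg IV and 2 mg/kg oral gavage. Blood taken into EDTA tubes at 5, 15, 30 min and 1, 2, 4, 6, 8 h; plasma obtained by centrifugation. Plasma proteins precipitated with acetonitrile; drug measured by LC-MS/MS. Parameters derived by noncompartmental analysis.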

Rattus norvegicus = experiment: Oral bioavailability in Sprague-Dawley rat at 2 mg/kg; conditions: in vivo; summary of the method: as §2
[3] = Drug level in plasma of C57Bl6 mouse at 10 mg/kg, ip after 2 hrs; design: dose 10 mg/kg, route intraperitoneal; conditions: read-out: Drug uptake; summary of the method: as §1

SMILES	concentration at 2 h [1] [µM]	AUC [2] [µM·h]	F (Rattus norvegicus) [%]	concentration at 2 h [3] [µM]
Cc1nc(C)n(-c2ccc(Nc3cc(-c4nn(C)cc4-c4ccc(F)cc4)ccn3)cc2)n1	1.4	6	51	9
Cn1ccc(-c2cc(Nc3ccc(-n4cnc(N5CCOCC5)n4)cc3)ncc2Cl)n1	3.5	45	75	6.6
Cn1ccc(-c2cc(Nc3ccc(-n4cnc(-c5ccccn5)n4)cc3)ncc2F)n1	0.74	14.9	73	3.3
Cc1nc(C)n(-c2ccc(Nc3cc(-c4ccn(C)n4)c(Cl)cn3)cc2)n1	5.3	7.1	73	10.4
Cc1ccc(-c2ncn(-c3ccc(Nc4cc(-c5ccn(C)n5)c(F)cn4)cc3)n2)cn1	10.3	10	69	9
